ChEMBL document CHEMBL3112392, “Cytotoxicity and DNA binding property of triphenylethylene-coumarin hybrids with two amino side chains” (Bioorg Med Chem Lett, 2014)
Calls of active or inactive are those of the source. No cut-off for these calls is given here.

Tests used:
MCF7 = assay: Cytotoxicity against human MCF7 cells after 48 hrs by MTT assay; assay type: functional, cell-based; settings: for IC50: MCF7, 48 h
How it was run: (§1)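 Antiproliferative screen in human tumour lines; IC50 values derived, with cisplatin as positive control.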

K562 = assay: Cytotoxicity against human K562 cells after 48 hrs by MTT assay; assay type: functional, cell-based; settings: for IC50: K562, 48 h; how it was run: as §1
A549 = assay: Cytotoxicity against human A549 cells after 48 hrs by MTT assay; assay type: functional, cell-based; settings: A549, 48 h; how it was run: as §1
HeLa = assay: Cytotoxicity against human HeLa cells after 48 hrs by MTT assay; assay type: functional, cell-based; how it was run: as §1
[1] = Cytotoxicity against mouse skull osteoblasts at 100 uM after 48 hrs by MTT assay relative to control; assay type: cell-based; settings: osteoblast
How it was run: (§2)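 Primary osteoblasts were isolated from newborn mouse skull and exposed to compounds at five concentrations for 48 h. Induced cell death was measured by MTT assay and expressed as % cytotoxicity.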

[2] = Cytotoxicity against mouse skull osteoblasts at 40 uM after 48 hrs by MTT assay relative to control; assay type: cell-based; settings: osteoblast; how it was run: as §2
[3] = Cytotoxicity against mouse skull osteoblasts at 20 uM after 48 hrs by MTT assay relative to control; assay type: cell-based; settings: osteoblast; how it was run: as §2
[4] = Cytotoxicity against mouse skull osteoblasts at 10 uM after 48 hrs by MTT assay relative to control; assay type: cell-based; settings: osteoblast; how it was run: as §2
[5] = Cytotoxicity against mouse skull osteoblasts at 1 uM after 48 hrs by MTT assay relative to control; assay type: cell-based; settings: osteoblast; how it was run: as §2
DNA [6] = assay: Binding affinity to calf thymus DNA assessed as change in melting temperature at 5 uM after 10 mins by thermal denaturation assay; assay type: nucleic-acid assay; settings: Bos taurus
DNA [7] = assay: Binding affinity to calf thymus DNA assessed as melting temperature at 5 uM after 10 mins by thermal denaturation assay (reference value: 67 degC); assay type: nucleic-acid assay; settings: Bos taurus
DNA [8] = assay: Binding affinity to calf thymus DNA assessed as intercalation at 20 uM after 10 mins measured at 350 to 500 nm wavelength by circular dichroism spectroscopic analysis; assay type: nucleic-acid assay; settings: Bos taurus
How it was run: (§3)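 Circular dichroism: spectra of Ct-DNA (5.0 × 10^-5 M) recorded with or without compound (2.0 × 10^-5 M). Buffer was 10 mM phosphate pH 7.4 with 50 mM NaCl and 2% DMSO, at 25 °C.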

DNA [9] = assay: Binding affinity to calf thymus DNA assessed as decrease in intensity of negative band at 20 uM after 10 mins measured at 246 nm wavelength by circular dichroism spectroscopic analysis; assay type: nucleic-acid assay; settings: Bos taurus; how it was run: as §3
DNA [10] = assay: Binding affinity to calf thymus DNA assessed as increase in intensity of positive band at 20 uM after 10 mins measured at 277 nm wavelength by circular dichroism spectroscopic analysis; assay type: nucleic-acid assay; settings: Bos taurus; how it was run: as §3
DNA [11] = assay: Binding affinity to calf thymus DNA assessed as hyperchromicity at 10 uM after 10 mins by UV-vis spectrophotometric analysis; assay type: nucleic-acid assay; settings: Bos taurus
How it was run: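 UV–vis absorption titration: 1.0 × 10^-5 M compound in 10 mM phosphate buffer pH 7.4 with 50 mM NaCl and 2% DMSO at 25 °C, with increasing Ct-DNA. Spectral changes were followed, and binding was fitted at the absorption maximum.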

DNA [12] = assay: Binding affinity to calf thymus DNA after 10 mins by Stern-Volmer plot analysis; assay type: nucleic-acid assay; settings: Bos taurus
How it was run: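 Fluorescence titration: 5.0 × 10^-5 M compound in 10 mM phosphate buffer pH 7.4 with 50 mM NaCl and 2% DMSO at 25 °C, Ct-DNA added stepwise. Excitation wavelength set per compound (318–339 nm); excitation and emission slits 10.0 nm; emission read near 455 nm. F/F0 plotted against Ct-DNA concentration and analysed by Stern–Volmer plot.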

Row | Structure (SMILES) | Activity (MCF7) | Activity (K562) | IC50 (MCF7) | IC50 (K562) | IC50 (A549) | IC50 (HeLa) | Activity [1] | Activity [2] | Activity [3] | Activity [4] | Activity [5] | ΔTm (DNA [6]) | Tm (DNA [7]) | Activity (DNA [8]) | Activity (DNA [9]) | Activity (DNA [10]) | Activity (DNA [11]) | Kb (DNA [12])
1 | O=c1oc2ccccc2c(-c2ccc(O)cc2)c1-c1ccc(O)cc1 | inactive | inactive | – | – | – | – | – | – | – | – | – | – | – | – | – | – | – | –
2 | CN(C)CCOc1ccc(-c2c(-c3ccc(OCCN(C)C)cc3)c3ccccc3oc2=O)cc1 | – | – | 71.6 µM | 99.6 µM | > 100 µM | > 100 µM | – | – | – | – | – | – | – | – | – | – | – | –
3 | O=c1oc2cc(OCCN3CCCC3)ccc2c(-c2ccccc2)c1-c1ccc(OCCN2CCCC2)cc1 | – | – | 6.63 µM | 5.46 µM | 7.35 µM | 4.7 µM | 32.8% | 16.4% | 5.2% | -5.6% | -2.5% | – | – | – | – | – | – | –
4 | CCN(CC)CCOc1ccc(-c2c(-c3ccccc3)c3ccc(OCCN(CC)CC)cc3oc2=O)cc1 | – | – | 5.95 µM | 2.73 µM | 8.97 µM | 9.58 µM | 31.7% | 15.8% | 3.7% | -1.5% | -7.2% | 1.7 °C | 68.8 °C | Active | Active | Active | 8% | 6 ×10³ /M
5 | O=c1oc2cc(OCCN3CCOCC3)ccc2c(-c2ccccc2)c1-c1ccc(OCCN2CCOCC2)cc1 | – | – | > 100 µM | > 100 µM | > 100 µM | > 100 µM | – | – | – | – | – | – | – | – | – | – | – | –
6 | O=c1oc2cc(OCCN3CCCCC3)ccc2c(-c2ccccc2)c1-c1ccc(OCCN2CCCCC2)cc1 | – | – | 6.53 µM | 4.9 µM | 5.21 µM | 5.08 µM | 33.4% | 18.6% | 4.9% | 3.7% | -6.5% | 1.2 °C | 68.2 °C | Active | Active | Active | 6% | 7 ×10³ /M
7 | O=c1oc2ccccc2c(-c2ccc(OCCN3CCCC3)cc2)c1-c1ccc(OCCN2CCCC2)cc1 | – | – | 16.6 µM | 7.54 µM | 8.79 µM | 8.25 µM | 39.5% | 20.4% | 8.4% | -0.5% | 0.1% | – | – | – | – | – | – | –
8 | O=c1oc2cc(O)ccc2c(-c2ccccc2)c1-c1ccc(O)cc1 | inactive | inactive | – | – | – | – | – | – | – | – | – | – | – | – | – | – | – | –
9 | CN1CCN(CCOc2ccc(-c3c(-c4ccccc4)c4ccc(OCCN5CCN(C)CC5)cc4oc3=O)cc2)CC1 | – | – | 3.47 µM | 3.23 µM | 4.7 µM | 3.68 µM | 31.6% | 14.6% | 3.2% | 0.6% | -2.4% | 2.2 °C | 69.2 °C | Active | Active | Active | 8% | 5.2 ×10³ /M
10 | CCN(CC)CCOc1ccc(-c2c(-c3ccc(OCCN(CC)CC)cc3)c3ccccc3oc2=O)cc1 | – | – | 50.1 µM | 56.2 µM | 46.3 µM | 45.2 µM | – | – | – | – | – | 4.5 °C | 71.5 °C | Active | Active | Active | 17% | 1 ×10⁴ /M
11 | O=c1oc2ccccc2c(-c2ccc(OCCN3CCCCC3)cc2)c1-c1ccc(OCCN2CCCCC2)cc1 | – | – | 4.29 µM | 5.44 µM | 7.28 µM | 4.36 µM | 40.3% | 22.3% | 10.6% | 1.6% | -3.2% | 3 °C | 70 °C | Active | Active | Active | 16% | 1.2 ×10⁴ /M
12 | CN1CCN(CCOc2ccc(-c3c(-c4ccc(OCCN5CCN(C)CC5)cc4)c4ccccc4oc3=O)cc2)CC1 | – | – | 78.3 µM | 53.2 µM | 55.6 µM | 60.5 µM | – | – | – | – | – | 4 °C | 71 °C | Active | Active | Active | 17% | 1.4 ×10⁴ /M
13 | O=c1oc2ccccc2c(-c2ccc(OCCN3CCOCC3)cc2)c1-c1ccc(OCCN2CCOCC2)cc1 | – | – | > 100 µM | > 100 µM | > 100 µM | > 100 µM | – | – | – | – | – | – | – | – | – | – | – | –
14 | CN(C)CCOc1ccc(-c2c(-c3ccccc3)c3ccc(OCCN(C)C)cc3oc2=O)cc1 | – | – | 6.99 µM | 7.19 µM | 9.13 µM | 8.49 µM | 31.5% | 13.8% | 4.3% | -0.2% | -0.6% | – | – | – | – | – | – | –
